Compound activity (PubChem)
WT yeast gro inh: growth inhibition of WT yeast, mitochondrial fusion screen; mitochondrial fusion phenotypic screen, WT strain; 190,000 compounds, 2.1% hits; inhibition, % at 10 µM; in the data active means inhibition above about 58%; tested in S. cerevisiae
Lmaj promast: reduces viability of Leishmania major promastigotes; resazurin fluorescence viability; inhibition, % at 10 µM; 200,000 compounds, 9% hits; AID 1063; in the data active means inhibition above about 50%;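 further: promastigotes grown with compound for 44 hours at 28 °C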
ABCG2 block: human ABCG2 inhibition, ABCB1 as counter-screen. inhibition, % at 6.6 µM. IgMXP3 cells, JC-1 efflux, flow cytometry. 190,000 compounds, 0.1% hits;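 active means inhibition above 80%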
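Read-out basis: Efflux inhibition in percent versus controls | Test system: ABCG2 IgMXP3 and barcoded ABCB1 CCRF-Adr cell mix | Quantity: 3 million cells/mL in well | Schedule: 10 min at 25 °C | Control set: Nicardipine as high control, DMSO as low control | Reagent: JC-1 as fluorescent efflux pump substrate | Signal: Flow cytometry of retained JC-1 fluorescence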
RAM network inh: blocks the yeast RAM network | S. cerevisiae dse1pr::URA3 reporter, 5-FOA growth OD615, 2 d; analog-sensitive cbk1-as2 kinase mutant strain | inhibition, % at 50 µM | 190,000 compounds, 1.8% hits;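 active means inhibition above a set limit, 3 SD over mean compound inhibition, cut at about 8.4% in these data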;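 further: inhibition rescues growth on 5-FOA so higher OD means more RAM inhibition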
ABCB1 inh: blocks JC-1 efflux by human ABCB1 transporter | P08183 | CCRF-Adr cells, flow cytometry | inhibition, % at 6.6 µM | 190,000 compounds, 0.067% hits | AID 1326; in the data active means inhibition above about 40%;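 further: higher value means more JC-1 retained so stronger ABCB1 efflux block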
Of the large screens only hits and unclear results are named; the others gave an inactive call. Hits are enriched below; roughly 12% of the tested compounds scored in any of these assays.

Cc1ccc(CN2CCSc3sccc3C2=O)cc1	none
CCOc1cc(NC(=O)C2CCCCC2)c(OCC)cc1NC(=O)c1ccccn1	none
Cn1nnnc1SCc1csc(C2C(C#N)=C(N)OC3=C2C(=O)CCC3)c1 (stereo not given)	none
COc1ccc(Cl)cc1NC(=O)CN(C)CC(=O)NC(C)c1ccccc1 (stereo not given)	none
CCOc1cc(/C=C2\SC(=S)N(Nc3ccccc3)C2=O)ccc1O	WT yeast gro inh 69
CCOC(=O)c1c(C)[nH]c(C)c1C(=O)CSc1nc2ccccc2c(=O)n1-c1ccccc1C	RAM network inh 9.7
Cc1ccc(-n2cc(CN3CCC(CO)(Cc4ccccc4)CC3)cn2)cc1	Lmaj promast 80
COc1ccccc1-c1nnc(SCC(=O)Nc2c(Cl)cccc2Cl)o1	none
CC1CCCCN1C(=S)NCc1ccco1 (stereo not given)	none
CC(C)(C)NC(=O)c1cccc(NC(=O)CSc2ccc(Cl)cc2)c1	Lmaj promast 91
CCNC(=S)N/N=C(\C)c1ccc2ccccc2c1OC(F)F	WT yeast gro inh 72.9
CC(C)NC(=S)N1CCN(C/C=C/c2ccccc2)CC1	none
Cn1cccc1C(=O)NC(=O)COC(=O)CNC(=O)CNC(=O)c1ccc(Cl)cc1Cl	none
CN(C)CCOCCOc1ccc(Cl)cc1Br	Lmaj promast 93
Cc1cc(C)nc(N2CCCC(C(=O)NC(C)CCc3ccco3)C2)n1 (stereo not given)	none
COc1ccc2c(c1)-c1nc(/N=C/c3c(O)ccc4ccccc34)sc1CC2	Lmaj promast 80.7
Cc1ccc(C(c2c(C)n(C)n(-c3ccccc3)c2=O)c2c(C)n(C)n(-c3ccccc3)c2=O)s1	Lmaj promast 93.6
COc1ccc(N=N/C(=C\O)C(=O)c2ccco2)cc1	none
CCCN(CCC)C1=CC(=[N+]2CCCC2)CC(C)(C)C1	Lmaj promast 100.1
CN(Cc1ccccc1)C(=O)COC(=O)c1cncc(Br)c1	none
COCCn1c(N/N=C(C)/C=C/c2ccccc2)nc2c1c(=O)[nH]c(=O)n2C	none
Cc1ccc(C(C)C)c(OCC(=O)Nn2c(=O)[nH]c3ccccc3c2=O)c1	Lmaj promast 59
Nc1c2c(nc3ccn(-c4ccccc4)c(=O)c13)CCCCC2	none
Cc1cc(C)cc(N(CC(=O)N2CCn3c2nc2ccccc23)S(=O)(=O)c2c(C)noc2C)c1	none
C=CCNC(=S)NC(CC(=O)OC)c1ccc2c(c1)OCO2 (stereo not given)	none
Cc1ccc(C)c(NS(=O)(=O)c2ccc(NC(=O)CSc3ccc(Cl)cc3)cc2)c1	none
O=C(/C=C/c1ccccc1Cl)NCc1cccs1	none
Cc1cc(C)n2ncc(C(=O)NCc3ccccc3)c2n1	Lmaj promast 55
CC(=O)N1CC(=O)N=C1SCC(=O)Nc1nc(C)c(-c2ccccc2)s1	Lmaj promast 95.7
Cc1cc(C)c(S(=O)(=O)N(C)CC(=O)NC2CCCC2)c(C)c1	none
Fc1cc(Cl)ccc1NC(=S)NCCN1CCOCC1	none
O=C(CCN1CCc2ccccc2C1)c1ccc2c(c1)OCCO2	Lmaj promast 100
CC(C)COP(=O)(OCC(C)C)C(Nc1ccccc1)c1ccc(F)cc1 (stereo not given)	Lmaj promast 93
CCCN(CCC)CCCNC(=S)Nc1ccc2nc(N3CCN(C)CC3)cc(C)c2c1	Lmaj promast 65.0
CN(C)CCCN1c2ccccc2Sc2ccc(C(F)(F)F)cc21	WT yeast gro inh 95
C#CCN1C(=O)S/C(=C/C=C/c2ccc(N(C)C)cc2)C1=O	Lmaj promast 87.8
COc1ccc(S(=O)(=O)N2CCN(S(=O)(=O)c3ccc4c(c3)OCCO4)CC2)cc1	none
CC(=O)NC(=O)COC(=O)/C=C/c1c(C)nn(Cc2c(Cl)cccc2Cl)c1Cl	none
COC(=O)CNC(c1ccccc1)c1cc(Br)ccc1NS(=O)(=O)c1ccccc1 (stereo not given)	none
Cc1nn(C)cc1CN(C)S(=O)(=O)c1cccc([N+](=O)[O-])c1	none
COC(=O)c1ccc(-c2ccc(Cl)cc2)nc1C	none
COc1ccc(S(=O)(=O)NCC(=O)O)cc1C(=O)NC1CCCCC1	none
COc1ccccc1-n1cnc2sc(-c3ccccc3)cc2c1=O	WT yeast gro inh 75
